# Assay outcomes deposited in PubChem BioAssay by Broad Institute.
# Rows were chosen to be rich in hits. Some 2.2% of all compounds tested hit in one or more screens of this group.
# ERAP1 HTS inh: human ERAP1 aminopeptidase inhibitors, primary screen, biochemical, single point, plate reader; Endoplasmic reticulum aminopeptidase 1 (Homo sapiens), Q9NZ08; recombinant ERAP1, Leu-AMC fluorescence, 60 min; inhibition, % at 10.7 µM; hit rate 0.15% among 340,000; AID 652197, 2013;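 active means mean replicate inhibition of at least 30%, or all replicates individually reaching that 30% level; inactive means mean below 30% and not every replicate reaching it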;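 further: 0% = neutral control wells and 100% = L-leucinethiol positive control wells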
# FN deposit inh: inhibitors of fibronectin matrix deposition, primary screen, AH1F cells, Alexa488-fibronectin fluorescence, plate reader. inhibition, % at 12.6 µM. hit rate 0.086% among 350,000. AID 743247, 2014. AH1F fibroblasts, overnight;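 active means mean inhibition across replicates of 30% or more, regardless of how many single replicates reach that level; inconclusive means mean under 30% yet at least half of replicates reach 30%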;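 further: positive control wells lacked labelled fibronectin entirely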
#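 test system = AH1F fibroblasts assembling fluorescent fibronectin matrix | quantity = 10000 AH1F cells per well | buffer or medium = DMEM plus 2% serum, read in PBS | doses = single dose, pinned | incubation = 1 h cell attachment, overnight exposure to compound and label | detection = fluorescence at 485 nm excitation, 525 nm emission | read-out basis = inhibition from reduced deposited-fibronectin fluorescence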
# PGC1a acetyl inh: inhibitors of PGC1a acetylation signal, primary screen, cell-based, U2OS, AlphaScreen, inhibitor mode | inhibition, % at 15.6 µM | AID 651687, 2012 | hit rate 0.17% among 350,000 | AlphaScreen anti-acetyl-lysine; with virally co-expressed GCN5 acetyltransferase;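 active means every replicate shows inhibition of at least 40%; inconclusive means mean inhibition at least 40% but some replicate below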;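 further: 0% = neutral control wells and 100% = positive control wells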
# FGF22 binding: binders of human FGF22 protein, primary screen, FGF22 synaptogenesis inhibitor project, biophysical, thermal shift, single point; Fibroblast growth factor 22 (Homo sapiens), Q9HCT0; recombinant FGF22 thermal shift, SYPRO orange fluorescence; percent of sucrose octasulfate shift, DMSO zero; activity (Tm shift, normalised), % at 9.99 µM; hit rate 1.5% among 340,000; AID 651658, 2012;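 active means mean Tm shift, scaled 0 neutral to 100 positive control, at about 1.3% or above, every replicate too, limit read from the data; inconclusive means no clear call, values can overlap the other calls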
# Target sequence (Q9HCT0 whole entry, looked up): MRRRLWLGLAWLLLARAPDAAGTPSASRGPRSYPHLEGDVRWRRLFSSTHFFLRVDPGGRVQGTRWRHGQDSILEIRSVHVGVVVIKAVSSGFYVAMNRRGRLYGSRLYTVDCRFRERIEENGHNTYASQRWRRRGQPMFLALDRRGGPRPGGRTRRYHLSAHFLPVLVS
# SIRT5 block: SIRT5 desuccinylase inhibitors, primary screen, biochemical, fluorescence imaging, single point, set 5; NAD-dependent protein deacylase sirtuin-5, mitochondrial (Homo sapiens), Q9NXA8; Purified SirT5, succinyl-peptide AMC, trypsin-coupled fluorescence; inhibition, % at 15 µM; hit rate 1.1% among 330,000; AID 652115, 2013; in the data active means inhibition above about 15%; inconclusive means no clear call, values can overlap the other calls
# Target sequence (Q9NXA8 whole entry, looked up): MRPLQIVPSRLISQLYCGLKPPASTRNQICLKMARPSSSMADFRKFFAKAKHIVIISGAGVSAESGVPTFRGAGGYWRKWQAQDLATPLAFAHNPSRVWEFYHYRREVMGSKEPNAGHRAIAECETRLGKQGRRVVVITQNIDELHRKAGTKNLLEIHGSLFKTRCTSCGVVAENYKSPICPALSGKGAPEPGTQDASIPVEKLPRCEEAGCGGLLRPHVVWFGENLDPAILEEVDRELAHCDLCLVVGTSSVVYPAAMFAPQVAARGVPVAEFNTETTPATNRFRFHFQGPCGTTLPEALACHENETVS
# Active calls of the source: *; u = inconclusive; x = no result shown; ! = not active in a repeat.
SMILES,ERAP1 HTS inh,FN deposit inh,PGC1a acetyl inh,FGF22 binding,SIRT5 block
C[C@@H]1CN([C@H](C)CO)C(=O)c2cc(-c3ccccc3F)cnc2O[C@H]1CN(C)C(=O)C1CCC1,0.5,x,0.6,0.1,0.4
CN(C)Cc1cn(CC[C@@H]2CC[C@H](N)[C@H](CO)O2)nn1,2.6,-7.2,-1.9,-0.1,20.6*
Fc1cccc(CN2C[C@@H]3N[C@H](C2)C3c2ccc(-c3ccccc3)cc2)c1 (stereo not given in full),-2.3,-8.6,96.9*!,x,2.5
COc1ccc(S(=O)(=O)N(C)C[C@H]2OCCCC[C@H](C)Oc3ccc(NS(=O)(=O)c4ccc(C)cc4)cc3C(=O)N([C@@H](C)CO)C[C@@H]2C)cc1,-0.9,x,-8.0,0.1,22.0*
CC1(C(=O)NCc2cc(F)cc(C(F)(F)F)c2)C=CC2(CCCCC2)N1C(=O)c1ccccc1 (stereo not given),-2.6,8.5,-12.4,-0.1,24.4*
COCC(=O)Nc1ccc2c(c1)C(=O)N(C)[C@@H]1CC[C@@H](CC(=O)NCc3ccccc3F)O[C@H]1CO2,-0.6,-4.8,-2.6,0.0,-2.2
C[C@@H]1CN([C@@H](C)CO)C(=O)c2cc(-c3ccc(F)cc3)cnc2O[C@@H]1CN(C)C(=O)Nc1ccc(F)cc1,x,-0.2,-0.1,x,x
O=C(Nc1cc2c(cc1[N+](=O)[O-])OCCO2)c1cccnc1,-0.5,12.1,-26.0,43.1*,x
Cc1cc(C)cc(Nc2cc(C)nc3nc(C)nn23)c1,-0.7,-1.1,4.5,-0.3,15.8*
CC(=O)N1CC2(C1)[C@@H](c1ccc(-c3ccc(C#N)cc3)cc1)[C@@H](CO)N2C(=O)C1CC1,1.6,x,4.7,-0.1,-0.4
CC(C)c1ccc2[nH]c3c(c2c1)[C@@H]1CCN2C(=O)CCC[C@H](C3)[C@H]12,4.3,7.5,-16.8,0.0,34.5*
COC(=O)C(C)N1C(=O)S/C(=C\c2ccc(-c3ccc(C(=O)O)cc3C)o2)C1=O (stereo not given),57.3*,0.3,11.9,-0.2,-0.7
c1cncc(CNc2ncnc3ccc(-c4ccoc4)cc23)c1,-2.8,0.0,55.1*,0.0,x
CCn1cc(-c2ccnc3cc(C(=O)O)nn23)c(C)n1,6.7,2.3,-7.1,43.2*,-13.9
C[C@@H]1CN([C@@H](C)CO)C(=O)c2cc(NS(=O)(=O)c3ccc(F)cc3)ccc2O[C@H]1CN(C)Cc1ccc(-c2ccccc2)cc1,-2.8,x,10.1,-0.9,10.3
Cc1noc(C)c1S(=O)(=O)Nc1ccc2c(c1)C(=O)N([C@@H](C)CO)C[C@@H](C)[C@H](CN(C)Cc1ccccc1)O2,0.8,x,x,0.0,-3.0
COCC(=O)Nc1ccc2c(c1)C(=O)N(C)C[C@H](OC)[C@H](C)CN(C(=O)c1ccccc1)[C@@H](C)CO2,x,-6.4,11.1,0.3,1.8
Cc1ccc(CNC(=O)C2CCCN(S(=O)(=O)N3CC(C)CC(C)C3)C2)cc1 (stereo not given),0.4,5.8,6.2,0.2,19.8*
CCNC(=O)C[C@@H]1CC[C@H]2[C@@H](COc3ccc(NC(=O)C4CCOCC4)cc3C(=O)N2C)O1,-1.2,2.5,9.7,0.0,-1.5
Cc1ccccc1S(=O)(=O)N1[C@@H](c2ccc(F)cc2)C(C(=O)O)=CC[C@H]1c1ccc(Cl)cc1,4.8,1.2,-3.1,2.2*,2.5
CCCN1CCC(NC(=O)Nc2ccc([N+](=O)[O-])cc2)CC1,-1.7,-33.2,-0.8,0.2,16.6*
S=C(NCc1ccccc1Cl)NC1CCCC1,-2.1,5.2,x,43.4*,-0.1
O=C(CCNC(=O)c1ccco1)Nc1cccc(Br)c1,-3.6,-7.9,2.4,0.2,-1.7
CCCNC(=O)N1C[C@H]2[C@@H](c3ccccc31)[C@H](CO)N2C(=O)C1CCOCC1,x,x,8.9,x,x
CN1c2ccc(C3=CCCCC3)cc2[C@@H]2[C@@H](CCN2C(=O)C2CCCCC2)[C@@H]1CO,x,x,-15.1,x,17.8*
SMILES,ERAP1 HTS inh,FN deposit inh,PGC1a acetyl inh,FGF22 binding,SIRT5 block
O=C(Nc1cccc(Cl)c1)N[C@H]1CC[C@@H](CCNC(=O)C2CCCC2)O[C@@H]1CO,2.8,-2.5,3.2,-0.3,3.3
Cc1ccc(S(=O)(=O)N2[C@@H](c3ccc(Br)cc3)C(C(=O)O)=CC[C@H]2c2ccc(C(C)C)cc2)cc1,x,-5.4,8.1,-0.2,15.3*
Cc1cc(C=O)c(C)n1-c1ccc(Cl)c(C(=O)O)c1,31.7*,-5.6,0.6,-0.1,7.3
O=C(O)c1ccc(S(=O)(=O)N(CCc2ccccc2)Cc2ccc(Cl)cc2)cc1,-1.1,0.4,-0.2,-0.2,3.8
Cc1ccccc1OCc1n(CC(=O)OC2CC(C)CCC2C(C)C)c2ccccc2[n+]1C (stereo not given),13.9,19.0,12.3,43.3*,-1.5
O=C(Nc1ccccc1N1CCCC1)c1cc(Cl)ccc1Cl,0.3,-9.8,x,44.5*,1.8
O=C(O)COc1ccc(/C=C2\SC(=Nc3ccccc3)N(c3ccccc3)C2=O)cc1,-1.0,-2.3,x,0.2,-4.7
Cc1ccc(-c2cnc3c(c2)C(=O)N([C@@H](C)CO)C[C@H](C)[C@@H](CN(C)C(=O)c2cccnc2)O3)cc1,3.2,x,10.3,-0.2,25.8*
CCOc1ccc(NC(=O)CC2C(=O)N(C)C(=S)N2Cc2ccc3c(c2)OCO3)cc1 (stereo not given),x,x,-4.9,x,x
CN1CCCC1CCNc1ccc2c(=O)c3ccccc3oc2c1 (stereo not given),179.7*,13.9,x,0.3,-160.3
C[C@H](CO)N1C[C@H](C)[C@H](CN(C)S(=O)(=O)c2ccc3c(c2)OCCCO3)OCc2cnnn2CCCC1=O,-4.0,-7.2,-4.1,-0.2,-1.1
COc1ccc2c3c(n(C)c2c1)[C@@H](CO)NCC31CCN(C(C)=O)CC1,x,x,0.6,-0.1,x
CCC(C)(C)NC(=O)CN(Cc1cccs1)C(=O)CNS(=O)(=O)c1ccc(C)cc1,x,-0.4,1.6,x,x
O=C(CCN1CCCCC1)N[C@H]1CC[C@H](CC(=O)N2CCC(Cc3ccccc3)CC2)O[C@@H]1CO,1.8,-10.4,8.9,0.0,38.5*
Oc1ccc(N=Nc2ccccc2-c2nn[nH]n2)c(O)c1,6.2,-14.2,x,0.3,17.3*
COc1ccc(N=C2S/C(=C\c3ccc(OCC(=O)O)cc3)C(=O)N2CCc2c[nH]c3ccccc23)cc1,4.9,x,9.9,0.9,49.8*
CCN(CC)C(=O)c1sc(NC(=O)C(C)C)c(C#N)c1C,-1.0,-5.5,-3.1,43.8*,-4.6
CCOC(=O)c1c[nH]c(=O)c(Br)c1O,x,6.7,6.9,x,x
CC1(C)OC2CC3C4CC(F)C5=CC(=O)C=CC5(C)C4(F)C(O)CC3(C)C2(C(=O)CO)O1 (stereo not given),0.4,-1.4,2.1,-0.6,17.5*
Cc1cc(=O)[nH]c(NN=C2CCC(C(C)(C)C)CC2)n1 (stereo not given),-5.4,0.4,x,44.0*,-1.6
